Type in all cases: functional
One assay deals with Staphylococcus aureus. The experiment in a line: Antimicrobial activity against Staphylococcus aureus ATCC […] after 18 hrs by agar-well diffusion assay. In outline: (§1)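 Organisms suspended in Mueller Hinton broth, diluted to about 10⁶ cfu/mL, and flood-inoculated onto Mueller Hinton agar, then dried. Samples dissolved in DMSO were added to 5 mm wells cut in the agar. Plates were incubated 18 h at 35 °C, and inhibition zones were measured. Ampicillin was the standard drug, with a DMSO solvent control.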
For orientation: In agar diffusion tests the substance spreads into inoculated agar from a disc or well.

The subject of another assay is Escherichia coli. In words: Antimicrobial activity against Escherichia […] after 18 hrs by agar-well diffusion assay. In outline: as §1
The subject of a further assay is Pseudomonas aeruginosa. In words: Antimicrobial activity against Pseudomonas aeruginosa ATCC 27853 after 18 hrs by agar-well diffusion assay. In outline: as §1
A further assay relates to Bacillus cereus. The experiment in a line: Antimicrobial activity against Bacillus cereus 702 Roma after 18 hrs by agar-well diffusion assay. In outline: as §1
Assay [1] has as its system Yersinia pseudotuberculosis. In words: Antimicrobial activity against Yersinia pseudotuberculosis ATCC 911 after 18 hrs by agar-well diffusion assay. In outline:
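Bacteria were suspended in Mueller Hinton broth at about 10⁶ cfu/mL and flood-inoculated onto Mueller Hinton agar, then dried. Samples in DMSO went into 5-mm cork-bored wells. Plates were incubated 18 h at 35 °C and the zone of inhibition was read. Ampicillin was the standard, with a DMSO solvent control.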

The subject of the next assay is Candida albicans. In words: Antimicrobial activity against Candida albicans ATCC 60193 after 18 hrs by agar-well diffusion assay. In outline:
(§2)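 Yeast suspended in Mueller Hinton broth at about 10⁶ cfu/mL and flood-inoculated onto Sabouraud dextrose agar, then dried. Samples dissolved in DMSO were placed in 5 mm wells bored in the agar. After 18 h at 35 °C, the zone of inhibition was measured. Fluconazole was the standard drug, with a DMSO solvent control.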

The subject of a further assay is Enterococcus faecalis. The experiment in a line: Antimicrobial activity against Enterococcus faecalis ATCC 29212 after 18 hrs by agar-well diffusion assay. In a few lines: as §1
A further assay concerns Candida tropicalis. In words: Antimicrobial activity against Candida tropicalis ATCC 13803 after 18 hrs by agar-well diffusion assay. In a few lines:
as §2

Active and inactive are the calls of the source. No cut-off for these calls is given here.

Turning to `Cc1ccc(-c2nn(Cc3nnc(Nc4ccccc4)s3)c(=O)n2N)cc1`, the “inhibition zone (IZ)” value (with Staphylococcus aureus (ATCC 25923); with Escherichia coli; with Pseudomonas aeruginosa; with Bacillus cereus; in assay [1]; in the assay with Candida albicans) was “inactive” each time. Also, the “inhibition zone (IZ)” value in the assay with Enterococcus faecalis and in the assay on Candida tropicalis was “inactive” in each case.

With `Cc1ccc(-c2nn(CC(=O)NNC(=S)Nc3ccc(F)cc3)c(=O)n2N)cc1`, the “inhibition zone (IZ)” value in the assay on Staphylococcus aureus came to 30 mm; in the assay on Escherichia coli, 34 mm; in the assay on Pseudomonas aeruginosa, 35 mm; in the assay with Bacillus cereus, 22 mm; in assay [1] it was 28 mm; in the assay with Enterococcus faecalis, 30 mm. In addition, the “inhibition zone (IZ)” value in the assay on Candida albicans and with Candida tropicalis was “inactive” each time.

Turning to `COc1ccc(/C=N/n2c(-c3ccc(C)cc3)nn(Cc3nnc(S)n3-c3ccc(F)cc3)c2=O)cc1`, the “inhibition zone (IZ)” value in the assay with Staphylococcus aureus is listed as 26 mm; in the assay with Escherichia coli, 30 mm; in the assay with Pseudomonas aeruginosa, 35 mm; in the assay on Bacillus cereus it was 22 mm; in assay [1], 30 mm; with Enterococcus faecalis, 24 mm. Moreover, the “inhibition zone (IZ)” value in the assay on Candida albicans and with Candida tropicalis was “inactive” each time.

`COc1ccc(-n2c(Cn3nc(-c4ccc(C)cc4)n(N)c3=O)nnc2SC)cc1`: the “inhibition zone (IZ)” value (with Staphylococcus aureus (ATCC 25923); with Escherichia coli; with Pseudomonas aeruginosa; in the assay on Bacillus cereus; in assay [1]; in the assay with Candida albicans) was “inactive” in each case. The “inhibition zone (IZ)” value in the assay with Enterococcus faecalis and in the assay on Candida tropicalis was “inactive” each time.

For the compound `Cc1ccc(-c2nn(Cc3nnc(S)n3-c3ccc(F)cc3)c(=O)n2N)cc1`, the “inhibition zone (IZ)” value was 26 mm in the assay with Staphylococcus aureus; 30 mm with Escherichia coli; 35 mm in the assay with Pseudomonas aeruginosa; 25 mm in the assay on Bacillus cereus; 26 mm in assay [1]; 30 mm with Enterococcus faecalis. The “inhibition zone (IZ)” value in the assay on Candida albicans and in the assay with Candida tropicalis was “inactive” each time.

On to `CCSc1nnc(Cn2nc(-c3ccc(C)cc3)n(N)c2=O)n1-c1ccc(F)cc1`, for which the “inhibition zone (IZ)” value in the assay with Staphylococcus aureus came out at 8 mm; with Bacillus cereus it was 9 mm; with Candida albicans, 6 mm; in the assay with Candida tropicalis it was 6 mm. Moreover, the “inhibition zone (IZ)” value (in the assay on Escherichia coli; in the assay with Pseudomonas aeruginosa; in assay [1]; in the assay on Enterococcus faecalis) was “inactive” in each case.

On to `Cc1ccc(-c2nn(Cc3nn(CN4CCN(C)CC4)c(=S)n3-c3ccc(F)cc3)c(=O)n2/N=C/c2ccc(F)cc2)cc1`, for which the “inhibition zone (IZ)” value (with Staphylococcus aureus (ATCC 25923); in the assay with Escherichia coli; in the assay with Pseudomonas aeruginosa; in assay [1]; with Candida albicans; in the assay on Enterococcus faecalis) was “inactive” throughout. The “inhibition zone (IZ)” value in the assay with Candida tropicalis is “inactive”. Also, the “inhibition zone (IZ)” value in the assay on Bacillus cereus is reported as 8 mm.

With `Cc1ccc(-c2nn(CC(=O)NNC(=S)Nc3ccccc3)c(=O)n2N)cc1`, the “inhibition zone (IZ)” value in the assay with Staphylococcus aureus came out at 6 mm. Moreover, the “inhibition zone (IZ)” value (in the assay on Escherichia coli; in the assay with Pseudomonas aeruginosa; with Bacillus cereus; in assay [1]; with Candida albicans; in the assay on Enterococcus faecalis) was “inactive” each time. Further, the “inhibition zone (IZ)” value in the assay with Candida tropicalis was “inactive”.

For the compound `COc1ccc(Nc2nnc(Cn3nc(-c4ccc(C)cc4)n(N)c3=O)s2)cc1`, the “inhibition zone (IZ)” value in the assay with Staphylococcus aureus is reported as 28 mm; in the assay on Escherichia coli, 30 mm; in the assay on Pseudomonas aeruginosa, greater than 30 mm; with Bacillus cereus, 23 mm; in assay [1], 22 mm; with Enterococcus faecalis it was 20 mm. For the same compound, the “inhibition zone (IZ)” value with Candida albicans and in the assay with Candida tropicalis was “inactive” in each case.

`Cc1ccc(-c2nn(Cc3nn(CN4CCN(C)CC4)c(=S)n3-c3ccccc3)c(=O)n2N)cc1`: the “inhibition zone (IZ)” value (in the assay on Staphylococcus aureus (ATCC 25923); in the assay with Escherichia coli; with Pseudomonas aeruginosa; in the assay on Bacillus cereus; in assay [1]; with Candida albicans) was “inactive” throughout. Also, the “inhibition zone (IZ)” value in the assay on Enterococcus faecalis and in the assay on Candida tropicalis was “inactive” throughout.

For `Cc1ccc(-c2nn(Cc3nnc(S)n3-c3ccccc3)c(=O)n2/N=C/c2ccc(F)cc2)cc1`, the “inhibition zone (IZ)” value came to 28 mm in the assay with Staphylococcus aureus; 25 mm with Escherichia coli; 30 mm in the assay with Pseudomonas aeruginosa; 20 mm in the assay on Bacillus cereus; 25 mm in assay [1]; 20 mm in the assay with Enterococcus faecalis. In addition, the “inhibition zone (IZ)” value with Candida albicans and in the assay on Candida tropicalis was “inactive” throughout.

Regarding `Cc1ccc(-c2nn(Cc3nnc(S)n3-c3ccc(F)cc3)c(=O)n2/N=C/c2ccc(F)cc2)cc1`, the “inhibition zone (IZ)” value in the assay with Staphylococcus aureus was determined as 24 mm; with Escherichia coli, 25 mm; with Pseudomonas aeruginosa, 30 mm; in the assay on Bacillus cereus, 20 mm; in assay [1] it was 22 mm; in the assay on Enterococcus faecalis it was 20 mm. For the same compound, the “inhibition zone (IZ)” value in the assay on Candida albicans and with Candida tropicalis was “inactive” throughout.

`Cc1ccc(-c2nn(Cc3nnc(Nc4ccc(F)cc4)s3)c(=O)n2N)cc1`: the “inhibition zone (IZ)” value (in the assay on Staphylococcus aureus (ATCC 25923); in the assay with Escherichia coli; in the assay with Pseudomonas aeruginosa; in the assay on Bacillus cereus; in assay [1]; in the assay with Candida albicans) was “inactive” in each case. In addition, the “inhibition zone (IZ)” value with Enterococcus faecalis and with Candida tropicalis was “inactive” each time.

As to `Cc1ccc(-c2nn(Cc3nn(CNCCN4CCOCC4)c(=S)n3-c3ccccc3)c(=O)n2N)cc1`, the “inhibition zone (IZ)” value (in the assay with Staphylococcus aureus (ATCC 25923); in the assay with Escherichia coli; in the assay on Pseudomonas aeruginosa; with Bacillus cereus; in assay [1]; in the assay with Candida albicans) was “inactive” in each case. Besides, the “inhibition zone (IZ)” value with Enterococcus faecalis and in the assay on Candida tropicalis was “inactive” in each case.

For the compound `Cc1ccc(-c2nn(Cc3nnc(N(C)c4ccccc4)s3)c(=O)n2N)cc1`, the “inhibition zone (IZ)” value (in the assay on Staphylococcus aureus (ATCC 25923); in the assay on Escherichia coli; in the assay with Pseudomonas aeruginosa; in assay [1]; with Candida albicans; in the assay with Enterococcus faecalis) was “inactive” in each case. Besides, the “inhibition zone (IZ)” value in the assay on Bacillus cereus was found to be 7 mm; in the assay on Candida tropicalis, 6 mm.

Turning to `COc1ccc(-n2c(S)nnc2Cn2nc(-c3ccc(C)cc3)n(N)c2=O)cc1`, the “inhibition zone (IZ)” value with Staphylococcus aureus is 30 mm; in the assay on Escherichia coli, 28 mm; with Pseudomonas aeruginosa, 30 mm; with Bacillus cereus, 25 mm; in assay [1] it was 22 mm; in the assay with Enterococcus faecalis, 25 mm. Besides, the “inhibition zone (IZ)” value in the assay with Candida albicans and in the assay on Candida tropicalis was “inactive” each time.

As for `Cc1ccc(-c2nn(Cc3nnc(S)n3-c3ccccc3)c(=O)n2N)cc1`, the “inhibition zone (IZ)” value in the assay with Staphylococcus aureus turned out to be 24 mm; in the assay on Escherichia coli, 25 mm; in the assay on Pseudomonas aeruginosa, 30 mm; with Bacillus cereus it was 20 mm; in assay [1], 22 mm; in the assay on Enterococcus faecalis, 20 mm. Also, the “inhibition zone (IZ)” value in the assay with Candida albicans and in the assay with Candida tropicalis was “inactive” each time.

In the case of `CSc1nnc(Cn2nc(-c3ccc(C)cc3)n(N)c2=O)n1-c1ccccc1`, the “inhibition zone (IZ)” value (in the assay on Staphylococcus aureus (ATCC 25923); in the assay with Escherichia coli; in the assay on Pseudomonas aeruginosa; in the assay with Bacillus cereus; in assay [1]; with Candida albicans) was “inactive” each time. Moreover, the “inhibition zone (IZ)” value with Enterococcus faecalis and in the assay with Candida tropicalis was “inactive” throughout.

As to `COc1ccc(NC(=S)NNC(=O)Cn2nc(-c3ccc(C)cc3)n(N)c2=O)cc1`, the “inhibition zone (IZ)” value in the assay on Staphylococcus aureus was determined as 28 mm; in the assay on Escherichia coli it was 24 mm; with Pseudomonas aeruginosa, 35 mm; in the assay on Bacillus cereus it was 22 mm; in assay [1] it was 25 mm; in the assay with Enterococcus faecalis, 28 mm. Further, the “inhibition zone (IZ)” value in the assay with Candida albicans and in the assay with Candida tropicalis was “inactive” in each case.

For the origin of these results see ChEMBL document CHEMBL1152494, “Synthesis of some new 1,3,4-thiadiazol-2-ylmethyl-1,2,4-triazole derivatives and investigation of their antimicrobial activities” (2009).
